In publication PMC6943132 (Nucleic Acids Research, 2019):
Like-named read-outs stand apart in the source and are kept apart here.

Columns and labels:
[1] = target: T1, BenM WT (Acinetobacter sp. ADP1, UniProt O68014 1-304); experiment: BLI
T1 sequence: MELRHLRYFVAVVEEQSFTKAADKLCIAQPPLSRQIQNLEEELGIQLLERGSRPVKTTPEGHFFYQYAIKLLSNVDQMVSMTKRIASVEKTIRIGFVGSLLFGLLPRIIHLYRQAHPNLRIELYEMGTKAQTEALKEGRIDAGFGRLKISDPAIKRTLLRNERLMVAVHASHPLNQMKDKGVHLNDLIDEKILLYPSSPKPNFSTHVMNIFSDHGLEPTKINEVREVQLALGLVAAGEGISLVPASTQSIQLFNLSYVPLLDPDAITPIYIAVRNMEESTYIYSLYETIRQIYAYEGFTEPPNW

[2] = tested on: 209bp_CYC1p_BenO_T1::yEGFP reporter; format: cell-based, Saccharomyces cerevisiae; details: P < 0.05
[3] = tested on: 209bp_CYC1p_BenO_T1::yEGFP reporter; format: cell-based, Saccharomyces cerevisiae
Method in brief: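 S. cerevisiae CEN.PK carrying a chromosomal yeGFP reporter and plasmid-borne BenM variants, grown overnight in SC-Leu at 30°C. Cultures were subcultured 1:100 into medium ± CCM for 22–23 h, then flow cytometry (488 nm) gave MFI from 10 000 gated single cells. Controls were run in biological triplicate. Fold induction is inducer-medium MFI divided by control-medium MFI. Populations were compared by two-tailed Mann–Whitney test.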

[4] = tested on: 209 bp_CYC1pro; experiment: Biolayer interferometry of BenM WT on negative control cyc1 promoter element; format: binding; details: BLI, 1.6–100 nM WT BenM
Method in brief: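 His-tagged protein purified on a HisTrap column with stepwise imidazole elution (Tris–HCl, NaCl, glycerol, DTT, pH 7.9), then optionally polished by Superdex 200 gel filtration (50 mM Tris–HCl, 150 mM NaCl, pH 8.0). Biotinylated 209 bp promoter duplex was annealed at 94°C for 2 min, then RT for 3 h. Kinetics were kept only when fit R² > 0.95; Req/Rmax fractional saturation versus protein concentration gave the Hill coefficient.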

B1: 209bp_CYC1pro (dsDNA)
DNA 1: ATTAGGACCTTTGCAGCATAAATTACTATACTTCTATAGACACACAAACACAAATACACACACTAAATTAATA
DNA 2: TATTAATTTAGTGTGTGTATTTGTGTTTGTGTGTCTATAGAAGTATAGTAATTTATGCTGCAAAGGTCCTAAT
binding result [1]: no binding

B2: BenM WT: Acinetobacter sp. ADP1 CCM-binding LysR-type transcriptional activator BenM, wild type (protein, UniProt O68014 1-304, looked up)
HTH-type transcriptional …: T1 sequence
lowest adipic acid concentration with significant induction [2]: 14 mM
fold-induction ([3]; 0.035 mM CCM): 0.90 ± 0.05
fold-induction ([3]; 0.070 mM CCM): 1.02 ± 0.14
fold induction ([3]; 1.4 mM CCM vs control medium): 2.8 fold
lowest CCM concentration with significant induction (lower detection limit) ([3]; P < 0.05 vs control medium): 0.56 mM
fold induction by CCM ([3]; within the operational range of WT BenM): 5 fold
binding to negative control cyc1 promoter element [4]: no binding was observed
